# Test results from PubChem BioAssay AID652011 (Sanford-Burnham Center for Chemical Genomics, 2013).
# Values joined by “and” are separate entries in the source; they are usually repeats but may differ in a detail not shown here. Equal entries are not always repeated.
# Target: Endothelial PAS domain-containing protein 1 (Homo sapiens) (UniProt Q99814)
# Assay: HIF-1a and HIF-2a reporter inhibitors, SAR follow-up, cell-based, luminescence, MIAPaCa-2, 786-0, panel (AID 652011)
# Settings: MIAPaCa-2/PANC HIF reporter, luciferase luminescence, desferoxamine, overnight, HIF2a PANC, run 1; at 99 µM (top of the series)
# Procedure, shortened: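 Probe or stimulus: desferoxamine stimulus / Schedule: overnight compound incubation at 37 °C, 10 min reagent / Dosing: compounds from 10 mM and 0.3125 mM stocks, 1% DMSO final / Signal: luciferase luminescence with One-Glo reagent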
# Endothelial PAS domain-containing protein 1 (Homo sapiens), sequence (Q99814 whole entry, looked up, the tested form may be a part): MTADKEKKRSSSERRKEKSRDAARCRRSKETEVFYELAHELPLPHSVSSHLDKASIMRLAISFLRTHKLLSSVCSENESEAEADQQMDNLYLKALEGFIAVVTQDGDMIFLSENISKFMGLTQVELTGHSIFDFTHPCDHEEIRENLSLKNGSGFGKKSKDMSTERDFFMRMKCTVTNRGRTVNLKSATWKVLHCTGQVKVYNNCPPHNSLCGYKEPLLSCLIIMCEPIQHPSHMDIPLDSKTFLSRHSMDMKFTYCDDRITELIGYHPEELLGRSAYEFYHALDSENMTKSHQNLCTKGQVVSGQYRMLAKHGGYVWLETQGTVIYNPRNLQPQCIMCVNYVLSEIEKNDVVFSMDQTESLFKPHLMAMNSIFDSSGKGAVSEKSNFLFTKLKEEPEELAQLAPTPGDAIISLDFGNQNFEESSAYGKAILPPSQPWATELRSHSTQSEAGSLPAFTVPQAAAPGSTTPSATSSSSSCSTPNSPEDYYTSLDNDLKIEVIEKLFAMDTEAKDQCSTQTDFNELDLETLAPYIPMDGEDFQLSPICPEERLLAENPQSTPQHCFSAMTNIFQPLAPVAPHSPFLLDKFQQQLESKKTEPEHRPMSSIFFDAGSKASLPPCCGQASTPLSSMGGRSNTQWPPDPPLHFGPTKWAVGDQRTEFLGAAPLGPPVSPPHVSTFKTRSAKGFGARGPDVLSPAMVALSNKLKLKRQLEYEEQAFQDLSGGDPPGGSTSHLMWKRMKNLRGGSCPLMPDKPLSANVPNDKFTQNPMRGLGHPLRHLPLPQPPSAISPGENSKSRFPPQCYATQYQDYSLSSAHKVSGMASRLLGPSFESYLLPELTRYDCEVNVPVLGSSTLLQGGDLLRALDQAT
row,SMILES,inhibition
1,CCC(C)NC(=O)CCc1nc(-c2ccc(C(C)(C)C)cc2)no1 (stereo not given),-20.2%
2,CC(C)c1ccc(-c2noc(CCC(=O)NC(C)(C)C)n2)cc1,57.4%
3,CNC(=O)CCc1nc(-c2ccc(C(C)C)cc2)no1,24%
4,CC(C)(C)c1ccc(-c2noc(CCC(N)=O)n2)cc1,115% and 99.9%
5,CCCCc1ccc(-c2noc(CCC(=O)NC(C)(C)C)n2)cc1,62.8%
6,CCCCc1ccc(-c2noc(CCC(=O)NC(C)CC)n2)cc1 (stereo not given),45.6%
7,CCC(C)NC(=O)CCc1nc(-c2ccc(C(C)C)cc2)no1 (stereo not given),12.1%
8,CCN(CC)C(=O)CCc1nc(-c2ccc(C(C)(C)C)cc2)no1,44.3% and 43.4%
9,CCC(C)NC(=O)CCc1nc(-c2ccccc2)no1 (stereo not given),63.6%
10,CC(C)(C)NC(=O)CCc1nc(-c2ccc(C(C)(C)C)cc2)no1,83.8%
11,CNC(=O)CCc1nc(-c2ccc(F)cc2)no1,-27.1%
12,CCNC(=O)CCc1nc(-c2ccccc2C)no1,27.8%
13,CC(C)CNC(=O)CCc1nc(-c2ccc(C(C)(C)C)cc2)no1,63.8%
14,CC(C)(C)c1ccc(-c2noc(CCC(=O)N3CCOCC3)n2)cc1,-33.9%
15,CCNC(=O)CCc1nc(-c2c(Cl)cccc2Cl)no1,53.6%
16,CCNC(=O)CCc1nc(-c2ccccc2Cl)no1,26%
17,CCNC(=O)CCc1nc(-c2ccc(OCC)cc2)no1,-27.3%
18,CCNC(=O)CCc1nc(-c2ccc(C(C)(C)C)cc2)no1,17.6% and 9.6%
19,COC(=O)CCc1nc(-c2ccc(C(C)(C)C)cc2)no1,123%
20,CC(C)(C)c1ccc(-c2noc(CCC(=O)NC3CCCCC3)n2)cc1,93.4%
21,COc1cccc(NC(=O)CCc2nc(-c3ccc(C(C)(C)C)cc3)no2)c1,118%
22,CC(C)(C)c1ccc(-c2noc(CCC(=O)NC3CCCC3)n2)cc1,94.6%
23,CCOc1ccccc1NC(=O)CCc1nc(-c2ccc(C(C)(C)C)cc2)no1,117%
24,CCNC(=O)CCc1nc(-c2ccc(C(C)C)cc2)no1,-50.6%
25,CCc1ccc(-c2noc(CCC(=O)NC3CC3)n2)cc1,-19.4%
26,O=C(O)CCc1nc(-c2ccccc2)no1,25.2%
27,COc1ccccc1NC(=O)CCc1nc(-c2ccc(C(C)(C)C)cc2)no1,115%
28,CCNC(=O)CCc1nc(-c2cccc(F)c2)no1,19.4%
29,CCc1ccc(-c2noc(CCC(=O)NC(C)CC)n2)cc1 (stereo not given),-89.5%
30,CNC(=O)CCc1nc(-c2ccc(OC)cc2)no1,36.2%
